PMC6044864 (ACS Omega, 2017)

How the values were obtained:
bacteria = details: cited from earlier work
Candida albicans cells = details: cited from earlier work
human erythrocytes = details: cited from earlier work
HeLa cells = details: cited from earlier work
[1] = system: Trichosporon beigelii cells; details: cited from earlier work
Photodegradation = type: physicochemical; details: photostability; 10 μmol·L^–1 in 60% ACN/H2O/0.09% TFA; laser 440 nm; 0 to 50 min
Summary of the method: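 Test compound was irradiated in solution at room temperature with a pulsed 10 Hz laser at 440 nm for 50 min. UV/vis absorption spectra were recorded before irradiation and every 5 min. Absorbance maximum at 440 nm was plotted against time, and the change was taken as the difference between initial and final readings.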

Difference of absorbance at 440 nm in 50 min of exposure to light (Photodegradation) | Substance | Growth inhibition of bacteria (bacteria) | Growth inhibition of Candida albicans cells (Candida albicans cells) | Hemolytic effect (human erythrocytes) | Cell penetration and nuclear localisation (HeLa cells) | Cell penetration and nuclear localisation [1]
 | TAT peptide (47-58): carboxyl-free analogue of TAT(47-57)-NH2 | inhibit the growth | inhibit the growth | without hemolytic effect | penetrate, and localize in the nucleus | penetrate, and localize in the nucleus
0.022 | 5(6)-carboxyfluorescein [FAM] |  |  |  |  | 
